Screens (PubChem BioAssay)
CHRM5 PAM = human M5 muscarinic receptor positive allosteric modulators, primary screen, CHO-K1 cells, Fluo-8 calcium fluorescence; CHO-K1 hM5, ACh EC20 PAM; 0% = ACh EC20, 100% = ACh EC100; activation, % at 3 µM; 360,000 tested, 0.3% active;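 active means activation above the run cutoff, the mean activation of all test compounds plus 3 SD, cut at about 18% in these data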
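Replicates: One well per compound, no replicates | System: Human M5 receptor in CHO-K1 cells | Benchmarks: Low control EC20 acetylcholine (0%), high control EC100 acetylcholine (100%) | Probe or stimulus: Acetylcholine, EC20 level | Times: Fluo-8 loading 80 min at 37 °C plus 30 min room temperature | Signal: Intracellular calcium via Fluo-8 fluorescence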
M5 ag = human M5 muscarinic receptor agonists, primary screen, CHO-K1 cells, Fluo-8 calcium fluorescence | Muscarinic acetylcholine receptor M5 (Homo sapiens), P08912 | CHO-K1 hM5 cells; 0% DMSO wells, 100% maximal acetylcholine response | activation, % at 3 µM | 360,000 tested, 0.19% active | AID 624037, 2012;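 active means activation above the run's mean over test compounds plus 3 SD, cut at about 23% in these data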;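 further: signal is peak over basal fluorescence ratio across the kinetic read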
M4 PAM = human M4 muscarinic receptor positive allosteric modulators, primary screen, CHO-K1 cells, Fluo-8 calcium fluorescence | CHO-K1 hM4/Gqi5, ACh EC20; 0% = ACh EC20, 100% = maximal ACh | activation, % at 3 µM | 360,000 tested, 0.4% active | Muscarinic acetylcholine receptor M4 (Homo sapiens), P08173;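 active means activation above its plate's cutoff, the mean activation of sample wells plus 3 SD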
Target sequence (P08173 whole entry, looked up): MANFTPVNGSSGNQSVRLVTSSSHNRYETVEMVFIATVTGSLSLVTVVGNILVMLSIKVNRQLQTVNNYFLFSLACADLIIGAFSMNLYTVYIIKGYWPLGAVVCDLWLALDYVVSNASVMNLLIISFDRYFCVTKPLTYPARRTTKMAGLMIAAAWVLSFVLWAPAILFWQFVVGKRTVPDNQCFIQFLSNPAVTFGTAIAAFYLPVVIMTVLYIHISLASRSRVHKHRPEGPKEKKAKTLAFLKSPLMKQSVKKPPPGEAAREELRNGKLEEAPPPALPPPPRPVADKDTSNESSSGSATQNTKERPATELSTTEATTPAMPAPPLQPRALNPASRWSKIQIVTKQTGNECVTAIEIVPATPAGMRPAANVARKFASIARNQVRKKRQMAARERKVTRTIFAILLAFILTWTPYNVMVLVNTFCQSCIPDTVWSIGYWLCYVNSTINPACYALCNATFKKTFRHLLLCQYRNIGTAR
CHRM4 antagonist = human M4 muscarinic receptor antagonists, primary screen, CHO cells, Fluo-8 calcium fluorescence; CHO-hM4 cells, ACh EC80; inhibition, % at 3 µM; 360,000 tested, 0.73% active; AID 624125, 2012;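 active means inhibition above its plate's cutoff, the mean inhibition of sample wells plus 3 SD, cut at about 27% in these data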
M5 antag = human M5 muscarinic receptor antagonists, primary screen, CHO cells, Fluo-8 calcium fluorescence. 360,000 tested, 0.59% active. CHO-hM5 cells, ACh EC80. Muscarinic acetylcholine receptor M5 (Homo sapiens), P08912. inhibition, % at 3 µM;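 active means inhibition above a per-plate cutoff, the mean of that plate's test compounds plus 3 SD, cut at about 27% in these data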
M4 ag = human M4 muscarinic receptor agonists, primary screen, CHO-K1 cells, Fluo-8 calcium fluorescence; Muscarinic acetylcholine receptor M4 (Homo sapiens), P08173; CHO-K1 hM4/Gqi5; vehicle 0%, full acetylcholine response 100%; activation, % at 3 µM; 360,000 tested, 0.14% active; AID 624127, 2012;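 active means activation above the run mean over all test wells plus 3 SD, cut at about 32% in these data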;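 further: peak over basal fluorescence ratio per well then scaled between controls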
Hits are given with their value; – = inactive. An excerpt weighted towards active compounds, which were near 1.9% of everything screened.

SMILES	CHRM5 PAM	M5 ag	M4 PAM	CHRM4 antagonist	M5 antag	M4 ag
Cc1ccc(C)c(NC(=O)CN(C)C(=O)c2cccc(-n3cccc3)c2)c1	–	–	–	–	–	–
Brc1ccc(N=NNc2ccccc2)cc1	–	–	–	–	–	–
CC(C)c1nc(C#N)c(N2CCOCC2)o1	–	–	–	–	–	–
O=S1(=O)CC(O)C(Nc2ccc(Cl)cc2)C1 (stereo not drawn)	–	–	–	–	–	–
N#Cc1ccccc1Cn1cc(/C=C/[N+](=O)[O-])c2ccccc21	–	–	–	–	50	–
COc1cccc(CNc2ccc(F)c([N+](=O)[O-])c2)c1O	–	–	–	68.3	–	–
CCCC(=O)Nc1nc2ccc(S(=O)(=O)N3CCCCC3)cc2s1	–	–	–	–	–	–
O=c1c2ccccc2sc2c(CO)ccc(NCCN3CCCCC3)c12	–	–	–	–	–	–
NC(=O)CC(NC(=O)c1ccccc1)C(=O)O (stereo not drawn)	–	–	–	–	–	–
Nc1ncc2c(n1)-c1cc(Cl)ccc1SC2	–	–	–	–	–	–
O=C(COC(=O)c1ccc(S(=O)(=O)N2CCOCC2)cc1)NC1CCCC1	–	–	–	–	–	–
CC1(c2ccc(OC(F)F)cc2)NC(=O)N(CC(=O)Nc2ccc(Cl)cc2F)C1=O (stereo not drawn)	–	30.4	–	–	–	–
COc1ccc(NC(=O)COc2ccc(N(C)S(=O)(=O)c3ccc(Cl)cc3)cc2)cc1OC	–	–	–	–	29.1	–
Cc1cc(O)c(-c2cc(C(=O)Nc3ccc(S(=O)(=O)N4CCOCC4)cc3)[nH]n2)cc1C	–	–	–	–	–	–
O=C(CSCc1ccccc1)Nc1cccc(F)c1	–	–	–	–	–	–
COc1ccc2c(c1)OC[C@H]1[C@H]2N2C(=O)c3cc(Cl)ccc3NC(=O)[C@@]2(C)[C@H]1c1ccccc1	–	–	–	36	–	–
Cc1cc(=O)n(Cc2ccccc2)c2c(C)cccc12	–	–	–	–	–	–
COc1ccccc1Cc1nc(-c2ccncc2)no1	–	–	–	–	–	–
CN1C[C@@H]2C(c3ccccc3)C3(c4ccccc4)CC2(C3)[C@H]1c1ccccc1 (stereo partly drawn)	–	–	–	45	–	–
COc1cccc(C2SCC(=O)N2c2ccc(C)cc2)c1OC (stereo not drawn)	–	–	–	65	–	–
CCN(CC)CCOC(=O)C1(c2ccc(OC)c(OC)c2)CCCC1	–	–	–	–	28	–
CC(C)(C)C(=O)Nc1ccc(N2CCCC2)cc1	–	–	–	44	–	–
CCOC(=O)C1CCN(C(=O)c2ccc(OC3CCN(C(=O)COC)CC3)cc2)CC1	–	–	20	–	–	–
COc1ccc(CNC[C@@H](CCCCN(C)Cc2ccc(OC)cc2)N2C[C@H](c3ccccc3)N(CCc3ccc(Cl)c(Cl)c3)C(=O)C2=O)cc1	–	–	–	–	–	60
COc1ccc(C2CC(c3ccc(Cl)cc3)=NN2C(C)=O)cc1 (stereo not drawn)	43	–	–	–	31	–
SMILES	CHRM5 PAM	M5 ag	M4 PAM	CHRM4 antagonist	M5 antag	M4 ag
Cc1ccc(CNC(=O)COC(=O)CSc2cc(C)c(Br)cc2C)cc1	–	–	–	–	–	–
CC(C)N(CC#CCC(O)(c1ccccc1)c1ccccc1)C(C)C	–	–	–	–	–	–
C=C1c2ccccc2NC(=O)N1c1ccc(C)cc1	–	–	–	–	–	–
CCN(CC)CCN(Cc1cc2cc3c(cc2[nH]c1=O)OCCO3)C(=S)NCCCOC	–	–	–	–	–	–
CCN1C(=O)[C@H]2[C@@H](c3ccc(C)cc3)N3C(=O)N(c4ccc(OC)cc4)C(=O)[C@@]3(Cc3ccc(Cl)cc3)[C@H]2C1=O	–	–	31.2	–	–	–
Cc1cccc(C)c1C(=NCCCN(C)C)c1ccccc1	–	–	–	38	80	–
Cc1cc(C)c2c(N)c(C(=O)NC3CC3)sc2n1	–	–	34	67	–	56
O=[N+]([O-])c1cccc(OCCCN2CCC(Cc3ccccc3)CC2)c1	–	–	–	38.1	–	–
Cc1ccccc1CS(=O)(=O)c1nnc([C@H](CC(C)C)NC(=O)OC(C)(C)C)o1	–	–	–	28	–	–
CCN(CC)S(=O)(=O)c1ccc(N2CCOCC2)c(NC(=O)c2cccc3ccccc23)c1	–	–	–	30	–	–
COc1ccc(C(=O)/C=C/c2ccc3c(c2)OCCO3)cc1	–	–	–	–	–	–
O=C(NCCCN1CCOCC1)c1ccc2c(c1)N(Cc1cccc(Cl)c1)C(=O)CS2	–	–	–	36.1	–	–
Clc1ccc(OCCn2ccnc2)c(Br)c1	27	–	–	–	–	–
Cc1cccc2sc(N(CCCN(C)C)C(=O)c3ccc(Cl)s3)nc12	–	–	–	–	–	–
O=C(Nc1ccc(Cl)cc1)c1ccc(CN2CCc3ccccc3C2)cc1	–	–	–	–	–	–
CC1CCC(C(C)C)C(OCC(O)C[N+]2(C)CCCCC2)C1 (stereo not drawn)	–	–	–	–	–	–
C[n+]1cn(CC(O)COCc2ccccc2)c2ccccc21 (stereo not drawn)	–	–	–	–	–	–
COc1cc(NC(C)CCCN)c2ncccc2c1Oc1ccccc1 (stereo not drawn)	25	–	–	–	–	–
C1CCN(C2CCN(c3nc4nonc4nc3N3CCSCC3)CC2)C1	–	–	–	31	–	–
CC(C)(C)NC(=O)NC(=O)COC(=O)C1=COCCO1	36	–	–	–	–	–
Cc1cc(/C=C2/C(=O)N(C)C(=S)N2C)ccc1N1CCCC1	–	–	–	–	–	–
Cc1[nH]c2ccc3ncccc3c2c1C	–	–	–	–	–	–
CCNc1nc(SCC(=O)Nc2ccc(Cl)c(Cl)c2)nc(N(C)C)n1	–	–	–	–	–	–
O=C(NN1C(=O)/C(=C/c2ccc(O)cc2)SC1=S)c1cccc(O)c1	–	25	–	–	–	–
Cc1ccc(NC(=O)Nc2ccccc2)cc1[N+](=O)[O-]	–	–	–	–	–	–
Cc1ccc(NC(=O)c2cnccn2)cc1S(=O)(=O)N1CCCCCC1	–	–	–	–	28	–
NC(=O)N1N=C2/C(=C/c3ccccc3)CCCC2C1c1ccccc1 (stereo not drawn)	–	–	–	–	–	–
